The text below walks through data of ChEMBL document CHEMBL1157562, “Piperazinyl glutamate pyridines as potent orally bioavailable P2Y12 antagonists for inhibition of platelet aggregation” (J Med Chem, 2010).

What is called bioavailability is dose-corrected exposure relative to a reference, in per cent. As usually defined, the pKi is the negative decadic logarithm of the Ki, by convention in mol/L. In general, half-life refers to how long it takes for the measured level to halve. Read a high half-life as slow decline. Usually pIC50 stands for the negative decadic logarithm of the IC50, by convention in mol/L.

A short description of one data set: in vivo. Particulars: Sprague-Dawley, rat, po, 5 mg/kg.
The target in a further data set is P2Y purinoceptor 12 (Homo sapiens, UniProt Q9H244). Nature of the data set: Displacement of [33P]ADP from human recombinant P2Y12 receptor expressed in CHO cells. Format: cell-based. In outline:
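Washed membranes from CHO cells expressing synthetic human P2Y12, incubated 1 h at room temperature with 0.2 nM 33P-MeSADP in 50 mM Tris/100 mM NaCl/1 mM EDTA. Compound was tested as a 7-point 3-fold series in triplicate. Nonspecific binding was defined with 300 nM 2-MeSADP, followed by filtration.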

A short description of data set [1]: Clearance in Sprague-Dawley rat at 2 mg/kg, iv and 5 mg/kg, po. Type of data set: ADME, organism-based. The settings on record: in vivo. The method, boiled down:
(§1)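 Rats received 2 mg/kg iv infusion or 5 mg/kg po, in 50% PEG400/40% PBS/10% ethanol.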

In another data set the test system is Platelet. Description: Relative potency, ratio of IC50 for drug to IC50 for AZD-6140 for platelet aggregation in human platelet rich plasma. Format: functional.
Data set [2] in a line: Half life in Sprague-Dawley rat at 2 mg/kg, iv and 5 mg/kg, po. Type of data set: ADME, organism-based. Particulars: in vivo. The method, boiled down: as §1
Data set [3] is described as follows: Antiplatelet aggregation activity against adenosine diphosphate-induced human platelet rich plasma assessed as inhibition of platelet aggregation by turbidimetric method. The settings on record: Homo sapiens, Platelet, Plasma. Type of data set: functional. In outline:
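Human PRP, prepared by two-step centrifugation and adjusted to 330 000 platelets/μL with PPP. Compound was preincubated 5 min at 37 °C in 0.5% DMSO, then 20 μM ADP was added. OD626 was read kinetically for 15 min at 37 °C with mixing between reads.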

Data set [4] in a line: Volume of distribution at steady state in Sprague-Dawley rat at 2 mg/kg, iv and 5 mg/kg, po. Format: ADME, organism-based. Particulars: in vivo, read-out: Vdss. In outline: as §1

SMILES strings stand for the structures. pIC50, pKi: −log10 of the molar value.

Chain of P2Y purinoceptor 12 (Q9H244 whole entry): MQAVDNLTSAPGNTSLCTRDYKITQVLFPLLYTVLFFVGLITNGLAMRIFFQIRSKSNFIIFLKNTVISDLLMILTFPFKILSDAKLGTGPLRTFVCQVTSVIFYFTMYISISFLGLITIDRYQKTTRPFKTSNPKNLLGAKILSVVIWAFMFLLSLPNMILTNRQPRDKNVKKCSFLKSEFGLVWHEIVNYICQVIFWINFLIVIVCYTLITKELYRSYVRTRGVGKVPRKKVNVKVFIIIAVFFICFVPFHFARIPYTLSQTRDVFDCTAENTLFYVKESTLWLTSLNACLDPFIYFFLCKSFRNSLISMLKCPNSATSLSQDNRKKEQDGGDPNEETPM

For the compound `CCCCCCOC(=O)N1CCN(C(=O)[C@H](CCC(=O)O)NC(=O)c2cc(OC3CCNCC3)cc(-c3ccccc3)n2)CC1`, the bioavailability in “in vivo” is 1%. In addition, at P2Y purinoceptor 12, the pKi is 8.03. This compound yielded a clearance in data set [1] of 150 mL/min/kg. For the same compound, the “Ratio IC50” value in the data set with Platelet worked out at 1.8. The half-life in data set [2] was 30 min. In addition, the pIC50 in data set [3] is 5.62. In addition, the Vd in data set [4] is 6.9 L/kg.
`CCCCCOC(=O)N1CCN(C(=O)[C@H](CCC(=O)O)NC(=O)c2cc(NCCO)cc(-c3ccccc3)n2)CC1` yielded a bioavailability in the data set “in vivo” of 8%. For the same compound, the pKi on P2Y purinoceptor 12 is 8.24. For the same compound, the clearance in data set [1] was 103 mL/min/kg. The “Ratio IC50” value in the data set with Platelet is reported as 3.2. Moreover, the half-life in data set [2] was 24 min. Moreover, the negative-log IC50 (pIC50) in data set [3] was 5.42. The Vd in data set [4] was determined as 3.9 L/kg.
In the data set “in vivo”, `CCCCCOC(=O)N1CCN(C(=O)[C@H](CCC(=O)O)NC(=O)c2cc(O)cc(-c3ccccc3)n2)CC1` gave a bioavailability of 66%. Also, at P2Y purinoceptor 12, the pKi was 7.96. The compound also showed a clearance in data set [1] of 675 mL/min/kg. For the same compound, the “Ratio IC50” value in the data set on Platelet amounted to 7.2. For the same compound, the half-life in data set [2] is 30 min. Besides, the pIC50 in data set [3] was 5.00. Besides, in data set [4], the Vd turned out to be 29 L/kg.
As for `CCCCOc1cc(C(=O)N[C@@H](CCC(=O)O)C(=O)N2CCN(C(=O)OCC)CC2)nc(-c2ccccc2)c1`, the bioavailability in “in vivo” was determined as 72%. Also, the pKi on P2Y purinoceptor 12 was 7.22. The compound further registered a clearance in data set [1] of 109 mL/min/kg. The “Ratio IC50” value in the data set on Platelet is given as 32. For the same compound, the half-life in data set [2] is 24 min. In addition, in data set [3], the pIC50 was 4.47. Moreover, in data set [4], the Vd turned out to be 3.9 L/kg.
Consider `CCOC(=O)N1CCN(C(=O)[C@H](CCC(=O)O)NC(=O)c2cccc(-c3ccccc3)n2)CC1`, for which the bioavailability in “in vivo” was found to be 34%. Moreover, the pKi on P2Y purinoceptor 12 is 6.68. In data set [1], the clearance was 98 mL/min/kg. The half-life in data set [2] was 108 min. In data set [3], the pIC50 is 4.15. The Vd in data set [4] was found to be 15.5 L/kg.
For `CCCCCOC(=O)N1CCN(C(=O)[C@H](CCC(=O)O)NC(=O)c2cc(OCC3CCN(C)CC3)cc(-c3ccccc3)n2)CC1`, the pKi on P2Y purinoceptor 12 is 8.28. For the same compound, in data set [1], the clearance is 130 mL/min/kg. Further, the “Ratio IC50” value in the data set on Platelet stood at 0.62. Besides, the half-life in data set [2] is 36 min. For the same compound, in data set [3], the negative-log IC50 (pIC50) is 6.48. Moreover, the Vd in data set [4] amounted to 6.9 L/kg.
Take `CCCCCOC(=O)N1CCN(C(=O)[C@H](CCC(=O)O)NC(=O)c2cc(CCCNCC(C)C)cc(-c3ccccc3)n2)CC1`: the pKi at P2Y purinoceptor 12 was 7.92. This compound also had a clearance in data set [1] of 112 mL/min/kg. For the same compound, in the data set with Platelet, the “Ratio IC50” value worked out at 1.5. This compound had a half-life in data set [2] of 36 min. Also, the pIC50 in data set [3] is 6.00. In addition, the Vd in data set [4] is 5.6 L/kg.
As to `CCCCCOC(=O)N1CCN(C(=O)[C@H](CCC(=O)O)NC(=O)c2cc(OCC3CCN(CCOC)CC3)cc(-c3ccccc3)n2)CC1`, the pKi on P2Y purinoceptor 12 is 8.28. This compound gave a clearance in data set [1] of 141 mL/min/kg. In addition, in the data set with Platelet, the “Ratio IC50” value is on record as 0.73. For the same compound, the half-life in data set [2] was 53.4 min. For the same compound, the pIC50 in data set [3] was 6.26. Moreover, the Vd in data set [4] stood at 10.9 L/kg.
Regarding `CCOC(=O)N1CCN(C(=O)[C@H](CCC(=O)O)NC(=O)c2cc(N3CCOCC3)cc(-c3ccccc3)n2)CC1`, the negative logarithm of the Ki (pKi) on P2Y purinoceptor 12 is 7.41. In data set [1], the clearance is 58 mL/min/kg. Moreover, the “Ratio IC50” value in the data set on Platelet is on record as 22. The compound also gave a half-life in data set [2] of 42 min. Besides, the negative-log IC50 (pIC50) in data set [3] was 4.60. For the same compound, the Vd in data set [4] amounted to 3.4 L/kg.
Take `CCCNc1cc(C(=O)N[C@@H](CCC(=O)O)C(=O)N2CCN(C(=O)OCC)CC2)nc(-c2ccccc2)c1`: in “in vivo”, the bioavailability was determined as 80%. In data set [1], the clearance came to 85 mL/min/kg. Also, the “Ratio IC50” value in the data set on Platelet was 28. The half-life in data set [2] was 30 min. In data set [3], the pIC50 is 4.55. In addition, in data set [4], the Vd worked out at 3.8 L/kg.
Turning to `CCOC(=O)N1CCN(C(=O)[C@H](CCC(=O)O)NC(=O)c2cc(OCCOC)cc(-c3ccccc3)n2)CC1`, the bioavailability in “in vivo” was determined as 33%. Besides, the pKi on P2Y purinoceptor 12 is 6.85. This compound registered a clearance in data set [1] of 94 mL/min/kg. For the same compound, the “Ratio IC50” value in the data set on Platelet turned out to be 8. This compound showed a half-life in data set [2] of 12 min. In data set [3], the pIC50 was 5.22. Moreover, the Vd in data set [4] worked out at 13.6 L/kg.
